Data on 9 molecules can be found in PubChem BioAssay.

Structures are written as SMILES. The source made the active and inactive calls.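 Rule for the calls, unless noted: active = visually confirmed hit in the image check and inhibition above 20%; inconclusive = visually confirmed hit but inhibition not above 20%; inactive = no visual hit in the image check.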

Test [1] is described as follows: inhibitors of TNFa-induced NFkB p65 translocation, primary screen, imaging, HUVEC, MLSMR starter and 10KST1 sets (AID 438;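 active = inhibition above 20% together with a positive visual image hit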;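 note: compound added about 3h40 before a 20 min TNFalpha stimulation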;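 for inhibition: signal is the nuclear over cytoplasmic p65 intensity ratio per well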). The settings on record: HUVEC TNFa-induced p65 nuclear translocation; cell count: measured here: nuclei count (cytotoxicity indicator), at 2.08 µM; inhibition: at 2 µM, stronger effect = higher value, 0% TNFa-plus-vehicle, 100% no-TNFa wells.
The nature of test [2]: inhibitors of mutant huntingtin aggregation, primary screen, imaging, exon1htt(103Q)mCFP cells, high-content imaging (AID 483;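 active = visual image review flags a hit and inhibition of aggregation exceeds 20%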;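 note: compound exposure lasted 3 days before fixation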;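 for nuclei count: percent of the per-plate median nuclei count of sample wells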). Conditions: exon1htt(103Q)mCFP cell line, aggregate imaging, at 2 µM; inhibition of aggregation: stronger effect = higher value; nuclei count: measured here: cell count, toxicity.
Test [3] in a line: inhibitors of E-selectin induction by TNFa, primary screen, imaging, HUVEC, immunofluorescence, MLSMR starter and 10KST1 sets (AID 487).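 For inhibition: signal is fraction of cell area covered by stained E-selectin grains.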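 For nuclei count: 100% = median nuclei count of all wells on the same plate.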 The settings on record: HUVEC TNFalpha-induced E-selectin immunofluorescence imaging, at 2 µM; inhibition: stronger effect = higher value; nuclei count: measured here: cell number, toxicity.
In test [4] the target is Voltage-gated potassium channel subunit beta-2 (Rattus norvegicus) (UniProt P62483). As to the kind of experiment: KvBeta enzyme negative modulators, primary screen, biochemical, NADPH fluorescence (AID 622;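 active = fluorescence slope higher than the sample average by over 3 SD, cut at about -0.22 in these data, passing the limit was not always enough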;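 note: slope of raw intensity against log time taken from 70 to 1610 s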). The settings on record: recombinant KvBeta, 4-cyanobenzaldehyde reduction, at 10 µM, stronger effect = higher value.
Sequence of Voltage-gated potassium channel subunit beta-2 (Rattus norvegicus) (P62483 whole entry, looked up): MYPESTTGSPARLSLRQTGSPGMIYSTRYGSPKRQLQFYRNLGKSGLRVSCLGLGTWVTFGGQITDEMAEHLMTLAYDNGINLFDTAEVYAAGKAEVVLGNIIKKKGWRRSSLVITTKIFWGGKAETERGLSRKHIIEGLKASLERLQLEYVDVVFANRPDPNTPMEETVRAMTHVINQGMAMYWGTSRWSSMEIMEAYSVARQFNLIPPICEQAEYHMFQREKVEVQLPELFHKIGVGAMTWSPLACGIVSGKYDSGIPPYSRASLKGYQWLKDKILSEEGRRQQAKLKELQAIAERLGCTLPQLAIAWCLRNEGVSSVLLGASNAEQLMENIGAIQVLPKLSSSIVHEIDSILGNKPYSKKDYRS
The target is the same in test [5]. The test is described as follows: KvBeta positive modulators, primary screen, biochemical, NADPH fluorescence (AID 623;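 active = NADPH fluorescence slope more negative than the mean of all samples by about 3 SD, 99.7% confidence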;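 note: fluorescence intensity change per second fitted from 20 to 320 s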). The settings on record: Recombinant KvBeta, NADPH fluorescence decrease slope, 10 min; at 10 µM; stronger effect = lower value.
Test [6] concerns the target Muscarinic acetylcholine receptor M4 (Homo sapiens) (UniProt P08173). The test is described as follows: compounds altering M4/GIRK thallium flux, either direction, primary screen, M4 allosteric agonist project, cell-based, HEK293 M4/GIRK, BTC-AM (AID 625;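 active = fluorescence slope after compound addition differing from the mean of all tested samples at 99.7% confidence, mostly higher but some lower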;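 note: thallium influx through GIRK channels coupled to M4 in HEK293 cells with BTC-AM dye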). Conditions: at 10 µM, actives lie on both sides. An outline of the steps: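 Material – HEK293 cells with M4 receptor and GIRK channels · Buffer or medium – pH 7.3 thallium assay buffer · Doses – one dose, 10 µM final · Timing – cells overnight at 37 °C, BTC-AM loading 1 h, reads 2 min total · Measured by – kinetic fluorescence with BTC-AM dye · Controls – carbachol and DMSO controls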

The nature of test [7]: inhibitors of Sendai virus-induced IRF3 signaling, primary screen, TLR/RLR signaling modifier project, cell-based, Sendai virus stimulus, luciferase, 10K MLSCN set (AID 602276;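 active = inhibition at or above 50% at 10 µM; inactive = inhibition below 50%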;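 note: firefly luciferase from ISG56 promoter only with Renilla not read in this screen; 0% = Sendai virus plus DMSO and 100% = medium plus DMSO without virus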). Conditions: HEK293 RL24 IRF3 luciferase reporter, at 10 µM, stronger effect = higher value. Background: Reporter assays use an easily measured gene product as a stand-in for the process of interest.
Test [8] in a line: inhibitors of poly I:C-induced TLR3 signaling, primary screen, cell-based, poly I:C stimulus, luciferase, 10K MLSCN set (AID 602277;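 active = inhibition of the reporter signal at or above 50%; inactive = inhibition below 50%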). The settings on record: HEK293-TLR3 RL24 IRF3 luciferase reporter, at 10 µM, stronger effect = higher value.

Sequence of Muscarinic acetylcholine receptor M4 (Homo sapiens) (P08173 whole entry, looked up): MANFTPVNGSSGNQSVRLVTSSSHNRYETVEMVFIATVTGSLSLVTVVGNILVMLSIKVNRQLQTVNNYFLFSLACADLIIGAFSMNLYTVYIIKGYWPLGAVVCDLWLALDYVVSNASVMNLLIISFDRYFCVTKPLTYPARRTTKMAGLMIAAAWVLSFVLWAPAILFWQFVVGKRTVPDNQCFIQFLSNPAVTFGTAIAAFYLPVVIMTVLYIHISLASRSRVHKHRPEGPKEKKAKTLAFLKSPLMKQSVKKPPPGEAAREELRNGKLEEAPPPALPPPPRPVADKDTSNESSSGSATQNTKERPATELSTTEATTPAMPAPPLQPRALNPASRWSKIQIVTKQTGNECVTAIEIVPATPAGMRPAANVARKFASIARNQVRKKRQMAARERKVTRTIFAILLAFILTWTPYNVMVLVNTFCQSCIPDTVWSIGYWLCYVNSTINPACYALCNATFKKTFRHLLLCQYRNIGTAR

`CCOC(=O)c1c(C)oc2ccc(O)c(CN3CCCCC3)c12`: the cell count in test [1] amounted to 376. Also, the inhibition in test [1] was -0.9% (inactive); in test [3], -90.5% (inactive); in test [7], 17.3% (inactive); in test [8], 31.7% (inactive). Moreover, the inhibition of aggregation in test [2] is -42.7% (inactive). Also, the values for the nuclei count in test [2] and in test [3] were 102% and 81.7%, respectively. The fluorescence slope in test [4] is -0.383 (inactive); in test [6], 0.00399 (inactive). For the same molecule, the NADPH fluorescence slope in test [5] was 2.5e-05 (inactive).
On to `Cc1nn(-c2nc3ccccc3[nH]2)c(N)c1-c1ccccc1`, for which the cell count in test [1] was 666. Further, the inhibition in test [1] is -7.5% (inactive); in test [3], -105% (inactive); in test [7], -38.3% (inactive); in test [8] it was -134% (inactive). Also, the inhibition of aggregation in test [2] was -12.6% (inactive). Besides, the nuclei count in test [2] and in test [3] was 110% throughout. The fluorescence slope is -0.47 (inactive) in test [4] and 0.00573 (inactive) in test [6]. Also, in test [5], the NADPH fluorescence slope is -2.8e-06 (inactive).
Turning to `C=CCn1cc(C(=O)NCCOC)c(=O)c2cc(S(=O)(=O)N(CC)CC)ccc21`, the cell count in test [1] was found to be 580. Besides, the inhibition in test [1] is -15.8% (inactive); in test [3] it was -11.3% (inactive); in test [7] it was 7.34% (inactive); in test [8], 17.4% (inactive). In addition, the inhibition of aggregation in test [2] was 7.1% (inactive). Moreover, the nuclei count in test [2] was 81.2%; in test [3], 115%. Also, the values for the fluorescence slope in test [4] and in test [6] were -0.607 (inactive) and 0.00635 (inactive), respectively. Also, the NADPH fluorescence slope in test [5] is 1.4e-05 (inactive).
As to `CCOc1ccc2nc(SCC#N)c(C#N)cc2c1`, the cell count in test [1] worked out at 430. Also, the inhibition in test [1] was 3.1% (inactive); in test [3] it was 9.9% (inactive); in test [7], -56.3% (inactive); in test [8], -93.9% (inactive). For the same molecule, the inhibition of aggregation in test [2] was -3.9% (inactive). Besides, the nuclei count in test [2] was 14.5%; in test [3] it was 114%. Further, the fluorescence slope was -0.561 (inactive) in test [4] and 0.00501 (inactive) in test [6]. Moreover, the NADPH fluorescence slope in test [5] is -1.4e-05 (inactive).
For `O=C(O)c1oc2ccccc2c1-n1cccc1`, the cell count in test [1] worked out at 436. Also, the inhibition is 13.8% (inactive) in test [1], -0.2% (inactive) in test [3], 10.5% (inactive) in test [7] and 26% (inactive) in test [8]. Further, the inhibition of aggregation in test [2] was 10.7% (inactive). Further, the nuclei count in test [2] is 110%; in test [3], 112%. For the same molecule, the results for the fluorescence slope in test [4] and in test [6] were -0.531 (inactive) and 0.00514 (inactive), respectively. The NADPH fluorescence slope in test [5] was -1.3e-05 (inactive).
For the molecule `NC1=NC(c2ccc(Br)cc2)n2c(nc3ccccc32)N1` (centres undefined), in test [1], the cell count is 779. The inhibition in test [1] was 4.8% (inactive); in test [3], -44.9% (inactive); in test [7], 17.6% (inactive); in test [8] it was 25% (inactive). In addition, the inhibition of aggregation in test [2] is -6.6% (inactive). For the same molecule, the nuclei count amounted to 105% in test [2] and 106% in test [3]. The values for the fluorescence slope in test [4] and in test [6] were -0.556 (inactive) and 0.00498 (inactive), respectively. Besides, in test [5], the NADPH fluorescence slope was -1.5e-06 (inactive).
For the molecule `Cc1ccc(CN2C(=O)CCC2C(=O)NCC2CCCO2)cc1` (centres undefined), the cell count in test [1] amounted to 317. Also, the inhibition in test [1] was 10.5% (inactive); in test [3], -16.2% (inactive); in test [7], -7.7% (inactive); in test [8] it was 1.56% (inactive). Besides, the inhibition of aggregation in test [2] was -27.2% (inactive). Besides, the nuclei count in test [2] was determined as 91%; in test [3], 97.8%. The fluorescence slope in test [4] is -0.556 (inactive); in test [6] it was 0.0066 (inactive). Moreover, the NADPH fluorescence slope in test [5] was -2.2e-05 (inactive).
Regarding `COCCCn1c2nc3ccccc3nc2c2c(=O)n(-c3ccccc3OC)cnc21`, in test [1], the cell count turned out to be 334. The inhibition was 6.3% (inactive) in test [1], 16.9% (inactive) in test [3], -1.7% (inactive) in test [7] and -9.3% (inactive) in test [8]. Besides, the inhibition of aggregation in test [2] is -5.4% (inactive). Further, the nuclei count in test [2] turned out to be 98.2%; in test [3], 102%. In addition, the fluorescence slope in test [4] is -0.457 (inactive); in test [6], 0.0045 (inactive). For the same molecule, the NADPH fluorescence slope in test [5] was 4.9e-05 (inactive).
As for `Cc1cccc(C)c1NC(=O)CC(NCc1ccco1)C(=O)O` (centres undefined), the cell count in test [1] came out at 623. In addition, the inhibition in test [1] was -8.3% (inactive); in test [3], 26.5% (inactive); in test [7], 10.4% (inactive); in test [8] it was 23.1% (inactive). Further, the inhibition of aggregation in test [2] is -5.4% (inactive). Besides, the nuclei count in test [2] is 71.3%; in test [3], 105%. Besides, the results for the fluorescence slope in test [4] and in test [6] were -0.364 (inactive) and 0.00596 (inactive), respectively. The NADPH fluorescence slope in test [5] was -6.5e-05 (inactive).

In general, inhibition refers to the change of the read-out against control, counted positive when it falls.
